Reference: ChEMBL document CHEMBL1641421, “Synthesis of novel 5-amino-thiazolo[4,5-d]pyrimidines as E. coli and S. aureus SecA inhibitors” (Bioorg Med Chem, 2011)
Calls of active or inactive are those of the source. No cut-off for these calls is given here.

Experiments:
[1] = Inhibition of intrinsic ATPase activity of Escherichia coli SecA expressed in Escherichia coli BL21.19 cells assessed as hydrolysis of ATP after 2 hrs by malachite green colorimetric method
Summary of the method: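 Recombinant His-tagged ecSecA at 0.5 µM (50 µg/ml) was incubated at 37 °C with 100 µM ATP and compound (0–200 µM) for 2 h. Buffer was 50 mM Tris–HCl, 50 mM KCl, 5 mM MgCl2, 0.4 mg/ml BSA, pH 8.0. Released Pi was read with malachite green (20 min rt, 660 nm). Rates were taken relative to no-compound, and IC50 was fitted by nonlinear regression from three independent experiments.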

Staphylococcus aureus = test: Inhibition of intrinsic ATPase activity of Staphylococcus aureus SecA expressed in Escherichia coli BL21.19 cells assessed as hydrolysis of ATP after 2 hrs by malachite green colorimetric method; conditions: dose or concentration not given here
Summary of the method: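 His-tagged saSecA1 at 4 µM (400 µg/ml) was incubated at 28 °C for 2 h with 100 µM ATP. Buffer was 50 mM HEPES, 50 mM KCl, 2 mM MgCl2, 0.4 mg/ml BSA, pH 7.5. Liberated Pi was quantified with malachite green (20 min room temperature, 660 nm).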

Escherichia coli [2] = test: Inhibition of intrinsic ATPase activity of Escherichia coli SecA expressed in Escherichia coli BL21.19 cells assessed as hydrolysis of ATP at 200 uM after 2 hrs by malachite green colorimetric method
Summary of the method: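 Single-concentration screen: compound at 200 µM with His-tagged ecSecA at 0.5 µM (50 µg/ml) and 100 µM ATP, 37 °C, 2 h. Buffer was 50 mM Tris–HCl, 50 mM KCl, 5 mM MgCl2, 0.4 mg/ml BSA, pH 8.0. Free Pi was detected with malachite green reagent (20 min rt, absorbance 660 nm).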

[3] = Inhibition of ATPase activity of Escherichia coli SecA expressed in Escherichia coli BL21.19 cells assessed as hydrolysis of ATP after 2 hrs using Dixon plot analysis by malachite green colorimetric method
Escherichia coli [4] = test: Mixed-type inhibition of ATPase activity of Escherichia coli SecA expressed in Escherichia coli BL21.19 cells assessed as hydrolysis of ATP after 2 hrs using MM equation at 25 to 200 uM by malachite green colorimetric method

Compound: Nc1nc(N2CCOCC2)c2sc(/C=C/c3ccccc3)nc2n1
- IC50 [1]: 197 µM
- inhibition (Staphylococcus aureus): 40%
- inhibition (Escherichia coli [2]): 70%

Compound: Nc1nc(-c2ccc(F)cc2)c2sc(N3CCNCC3)nc2n1
- inhibition (Escherichia coli [2]): 35%

Compound: CC(C)(C)OC(=O)N1CCN(c2nc3nc(N)nc(-c4ccc(F)cc4)c3s2)CC1
- inhibition (Escherichia coli [2]): 50%

Compound: Cc1cccc(NC(=O)N2CCN(c3nc(N)nc4nc(-c5ccc(F)cc5)sc34)CC2)c1
- inhibition (Staphylococcus aureus): 40%

Compound: COCCNc1nc2nc(N)nc(N3CCOCC3)c2s1
- Activity (Escherichia coli [2]): Active

Compound: Nc1nc(N2CCOCC2)c2sc(C#Cc3ccccc3)nc2n1
- inhibition (Staphylococcus aureus): 40%
- Activity (Escherichia coli [2]): Active

Compound: Nc1nc(N2CCOCC2)c2sc(-c3ccc(F)cc3)nc2n1
- Activity (Escherichia coli [2]): Active

Compound: CC(=O)N1CCN(c2nc(N)nc3nc(-c4ccc(F)cc4)sc23)CC1
- inhibition (Escherichia coli [2]): 50%

Compound: Nc1nc(-c2ccc(F)cc2)c2sc(N3CCN(C(=O)COc4ccc(Cl)cc4)CC3)nc2n1
- IC50 [1]: 135 µM
- Ki [3]: 60 µM
- inhibition (Escherichia coli [2]): 76%
- inhibition (Escherichia coli [4]): Active

Compound: Nc1nc(N2CCN(C(=O)COc3ccc(Cl)cc3)CC2)c2sc(-c3ccc(F)cc3)nc2n1
- inhibition (Escherichia coli [2]): 50%

Compound: Nc1nc(N2CCOCC2)c2sc(N3CCOCC3)nc2n1
- Activity (Escherichia coli [2]): Active

Compound: Cc1cccc(NC(=O)N2CCN(c3nc4nc(N)nc(-c5ccc(F)cc5)c4s3)CC2)c1
- inhibition (Staphylococcus aureus): 40%
- inhibition (Escherichia coli [2]): 50%

Compound: COCCNc1nc2nc(N)nc(-c3ccc(F)cc3)c2s1
- inhibition (Escherichia coli [2]): 50%
